# Results reported in ChEMBL document CHEMBL4513216, “Probing the Open Global Health Chemical Diversity Library for Multistage-Active Starting Points for Next-Generation Antimalarials” (ACS Infect Dis, 2020).
# Assay: Toxicity liver stage against HepG2, at 10uM
# Type: cell-based
# Design: test concentration 10 uM, cell line HepG2-A16-CD81EGFP
# Details: human, HepG2-A16-CD81EGFP cells; read-out: INHIBITION
# Outline: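 Uninfected HepG2-A16-CD81EGFP cells, 3 × 10^3 per well, 1536-well, plated on prespotted compound at 10 μM final, parasite-free screening media added to match infected plates; puromycin 10 μM positive, DMSO 0.5% negative; run in parallel with 48 h PbLuc assay at 37 °C, 5% CO2; viability by CellTiter-Glo luminescence, normalized to controls.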
row,Structure (SMILES),cytotoxicity at 10 µM [%]
1,COc1ccc(CN2CCC[C@H]2c2nc(-c3cncnc3N)no2)cc1,-57
2,CCOC(=O)[C@H]1[C@@H](O)C(=O)N(C)C12CCN(S(=O)(=O)CC)CC2,-6.06
3,CC(C)Cc1nc(OCC#N)c(C#N)c2c1CCC2,-1.63
4,CC(C)C[C@H](NC(=O)NC1CCS(=O)(=O)C1)C(=O)NCc1cccnc1 (some centres undefined),0.948
5,CC(C)c1sc(Br)nc1C(=O)NCc1ccncc1,1.18
6,COc1ccc(NC(=O)Nc2cnc(N3CCN(C)CC3)nc2)cc1Cl,-19.8
7,COCCCN1CC2(CCCCN2C(=O)C2CCCCC2)CC1=O (centres undefined),12.2
8,c1cnc(N2CC[C@@H]3[C@@H]2CCN3Cc2cccs2)nc1,3.91
9,CNC(=O)N1CCC2(CC1)C(=O)N(C)c1c(F)cccc12,-5.86
10,CCN1C(=O)CC[C@@H]2[C@H]1CCN2C(=O)Cc1cccc(OC)c1,0.657
11,COCC(=O)N1CCC(c2nc3ccc(N4CCOCC4)cn3n2)CC1,12
12,CS(=O)(=O)N1C[C@@H]2COC[C@H](C(=O)Nc3cnccn3)[C@@H]2C1,14.6
13,COc1ccc(C(=O)COc2coc(CN3CCCCC3)cc2=O)cc1,5.12
14,O=C(O)CNC(=O)Cc1csc(-c2cccc(Cl)c2)n1,4.32
15,CCOC(=O)N1CCN(c2nc(NC)c3ccccc3n2)CC1,-9.75
16,CCCNC(=O)c1cc(C(C)C)nc(N2CCCCC2)n1,15.8
17,CNC(=O)CCc1cccc(C2CCCN(c3cc(C)ncn3)C2)n1 (centres undefined),1.58
18,CN1CCN([C@@H]2CN(C(=O)c3cc4cccc(F)c4[nH]3)C[C@H]2O)CC1,-6.81
19,CN1CCCC(c2cccc(-c3cccc(C(F)(F)F)c3)n2)C1 (centres undefined),-6.47
20,Cc1cc2c(=O)n3c(nc2s1)CCN(C(=O)c1nn(C)cc1Cl)CC3,16.6
21,Cc1nc(CC(=O)N2CCCCC2c2ccn3ccnc3n2)cs1 (centres undefined),-13.4
22,CC1(C(=O)NCc2ccsc2)CCOCC1,5.73

row,Structure (SMILES),cytotoxicity at 10 µM [%]
1,O=C(NCc1nnc2n1C(C(=O)NC1CC1)CC2)c1ccc(Cl)cc1Cl (centres undefined),5.06
2,Cc1ccc(F)c(S(=O)(=O)N2CCCC2c2ccncc2)c1 (centres undefined),10.6
3,CCN(CC1CC1)C(=O)NCc1nnc2n1CCC2,-13.2
4,Cc1ccc2c(c1)N(C(=O)c1c[nH]c(C)cc1=O)CC(C)O2 (centres undefined),23.6
5,CCC(=O)Nc1ccc(N2CCC(OC)CC2)c(C(F)(F)F)c1,5.72
6,Cc1cc(NC(=O)c2ccc(N3CCOCC3)cc2)[nH]n1,-28.5
7,Cc1ccc(C(=O)NCCS(=O)(=O)Cc2ccccc2)c(=O)[nH]1,-5.96
8,Cc1ccc(C)c(CS(=O)(=O)Cc2ccn(C)c(=O)c2)c1,13.8
9,O=S(=O)(NCCCn1cncn1)c1ccc2c(c1)CCO2,-10.2
10,O=C(NCc1ccc(-n2cncn2)nc1)c1cc(Cl)ccn1,2.8
11,Cc1ccc(F)c2c1CCCN2CC(=O)NC1CCS(=O)(=O)C1 (centres undefined),-11.9
12,Cn1ccnc1CN1CCN(Cc2cc(-c3ccccc3)no2)CC1,-15.5
13,Cc1cccc(C(=O)N2CCSCC2)c1NC(=O)c1cccnc1,-2.83
14,Cc1cnc(CNC(=O)NC2CCCN(c3ccccc3F)C2)s1 (centres undefined),16.4
15,Cc1ccc(C(=O)NCCS(=O)(=O)N2CCSCC2)o1,6.13
16,COc1ccc(CN(C(=O)C(C)SC)c2cnn(C)c2)c(OC)c1 (centres undefined),-3.88
17,Cc1nnc2n1CCN(CC(=O)NC(C)c1ccc3ccccc3c1)C2 (centres undefined),-7.91
18,CC(C)Cc1noc(CNc2cccc(-c3nnnn3C)c2)n1,4.6
19,COc1cc(CN2CCC(NC(=O)c3cccn3C)C2)cc(OC)c1 (centres undefined),-12.6
20,N#Cc1c(F)cccc1Nc1cnn(CC(O)CN2CCOCC2)c1 (centres undefined),-1.47
21,O=C(NCC1CCN(CCc2ccccc2)C1)c1c(F)cccc1F (centres undefined),16.6
22,COc1cc(NC(=O)NCCO)ccc1N1CCOC1=O,-0.803

row,Structure (SMILES),cytotoxicity at 10 µM [%]
1,CNC(=O)CC1CCN(C(=O)NCc2cn3c(C)cccc3n2)CC1,3.88
2,Cc1nsc(N2CCCN(C(=O)NCc3cc(C)on3)CC2)n1,-1.63
3,Cc1noc(CCCC(=O)N2CCCCC2c2nccs2)n1 (centres undefined),-87.5
4,Cc1csc(CNC(=O)NC(C)c2ccc3c(c2)OCCO3)n1 (centres undefined),-5.72
5,CC(CC#N)N(C)Cc1ccc(F)cc1C#N (centres undefined),-6.69
6,CC(C)CCS(=O)(=O)N1CCCC(c2nncn2C(C)C)C1 (centres undefined),5.04
7,CCn1c(CN(C)Cc2csc(C)n2)nc2cc(F)ccc21,-47
8,N#Cc1ccc(NC(=O)N2CCCCC2CN2CCCC2=O)cc1 (centres undefined),4.65
9,O=C(CCc1cscn1)N1CCC(C(=O)O)(c2ccccc2)CC1,-5.36
10,CNC(=O)CN(C)C(=O)c1cc2ccccc2cc1OC,17.1
11,COCCN(Cc1cccc(O)c1)CC1CC1,12.7
12,Cn1c(=O)ccn(CC(=O)N2CCCC(n3cccn3)C2)c1=O (centres undefined),-8.92
13,Fc1ccc(C2CN(CCc3ccncc3)CCO2)cc1 (centres undefined),11
14,CC1CN(CCc2ccncc2)CCO1 (centres undefined),-1.99
15,Cc1ccc(CNCc2nnc3n2CC(C(F)(F)F)CC3)cc1 (centres undefined),6.84
16,CCOCC(=O)NC1(c2cccc(Br)c2)CC1,-11.3
17,CC1=N[C@@]2(CC[C@@H]3CN(S(C)(=O)=O)C[C@@H]32)C(=O)N1CC(C)C,-71.3
18,O=C1CC(c2ccccc2)C2(CCN(C(=O)c3cnccn3)CC2)N1 (centres undefined),-75.1
19,c1ccc(-c2nnn3c2COC(CNCC2CCOCC2)C3)cc1 (centres undefined),11
20,Fc1ccccc1CC1CCN(Cc2ccccn2)CC1,2.25
21,CN(CCN1CCCC1)c1nccc(N2CCN[C@H]3CS(=O)(=O)C[C@H]32)n1,-8.93
22,COCCN1CCCC2(CCN(c3cccc(C(F)(F)F)n3)C2)C1=O (centres undefined),3.84

row,Structure (SMILES),cytotoxicity at 10 µM [%]
1,Cn1ccnc1CN1CCC(Cn2cc(-c3ccccc3)nn2)CC1,0.959
2,CC(C)CC(C)NC1CCN(c2ccc(-c3cscn3)cc2)CC1 (centres undefined),-50.6
3,CCCOC(=O)NCCC1CN(c2cnn(C)c(=O)c2)CCO1 (centres undefined),5.31
4,O=C(CN1CCNC1=O)N1CCc2nnc(-c3ccccc3)n2CC1,-46.1
5,COCc1cc(CNC(=O)c2c(C)c(C)cc(C)c2C)n[nH]1,-6.65
6,CN1CCN(C)C2(CCN(Cc3ccc(C4CCCO4)s3)CC2)C1 (centres undefined),-11.7
7,Cc1cc(C)c2nc(C)cc(C(=O)NC(C)c3nnn[nH]3)c2c1 (centres undefined),7.24
8,CCc1nc(CN(C)C(=O)c2cc(CN(CC)CC)c(CC)o2)no1,0.9
9,CC(=O)N[C@@H]1CN(C(=O)c2ccc[nH]2)C[C@H]1c1ccc(C)o1,5.16
10,COCCN(Cc1cnn(C)c1)c1nc2c(s1)c(C)nn2C,-42.4
11,CN(Cc1ccc(-n2cccn2)cc1)c1nc(N)nc2c1CCNCC2,6.99
12,CC(=O)Nc1ccc(Oc2ccc(CN3CCCC3)cc2F)cc1,0.9
13,O=C(Nc1ccc2c(c1)OCO2)N1CCCC1c1ccco1 (centres undefined),-2.11
14,Cc1cccnc1CN1CCN(C(=O)c2ccn(C(C)(C)C)c2)CC1,11
15,Cc1ccnc(CC(C)N(C)c2cc(CCN)nc(C)n2)c1 (centres undefined),-48
16,Cn1c(Cn2cccn2)nnc1C1CCCN(c2ccncc2)C1 (centres undefined),-14.2
17,COCCN1CCCC(O)(CN2CCN(c3ncccc3C)CC2)C1=O (centres undefined),-10.3
18,CC(C)c1nccn1CCCNC(=O)c1ccc(N(C)C)nc1,15.7
19,Cc1scc(C(=O)N2CCC3(CCCN(C)C3=O)C2)c1-c1ccccc1 (centres undefined),-6.05
20,O=C(c1cc(=O)[nH]c(=O)[nH]1)N1CCCCC1c1nc2cc(F)ccc2[nH]1 (centres undefined),-9.64
21,CN1CCCC(Cc2cncc(Br)c2)CC1 (centres undefined),-5.95
22,COC(=O)c1cccn1C1CCN(Cc2cccc(C(N)=O)c2)CC1,-4.7

row,Structure (SMILES),cytotoxicity at 10 µM [%]
1,CC(C)c1nc(C2CCCN(C(=O)c3ccc4c(c3)OCO4)C2)no1 (centres undefined),-14.1
2,Cc1cnn(CC2CN(Cc3nc4cccnc4[nH]3)CCO2)c1 (centres undefined),-1.04
3,Cc1cc(NC(=O)CN2CCn3c(C)nnc3C2)no1,-3.82
4,Cc1cccc(CS(=O)(=O)CC(=O)NCCCOC(C)C)c1,-5.15
5,Cc1noc(C2CCN(C(=O)CCNS(C)(=O)=O)CC2)n1,-21
6,O=C(O)c1cc(S(=O)(=O)Nc2ccc(Cl)cc2)cc2c1OCCO2,2.33
7,Cc1ccc(CNC(=O)NCCCn2nc3ccccn3c2=O)s1,-2.09
8,COc1ccc(CC(=O)N2CCC[C@@H](N)[C@@H]2c2ccccc2F)cc1,2.49
9,CN(Cc1ccnc2ccccc12)C1CCS(=O)(=O)C1 (centres undefined),4.36
10,c1cnc(N2CCCC3(CCN(c4ncccn4)C3)C2)nc1 (centres undefined),-151
11,O=C(NC1CC1)N1CCc2ccc(=O)n(Cc3cccnc3)c2CC1,0.995
12,CN1Cc2c(C(=O)Nc3cccnc3)ncn2-c2ccccc2S1(=O)=O,-4
13,CNC(=O)c1cc2c(nc1N(C)C)CCN(S(=O)(=O)N(C)C)CC2,-138
14,COCCC(=O)N1CCC2(CCN(Cc3cccc(F)c3)CC2)CC1,-75
15,O=C(c1ccccn1)N1C[C@H]2CCC[C@@]2(COCC2CCOCC2)C1,-76.3
16,CO[C@@H]1CCN(Cc2ccoc2)[C@@H]2CN(Cc3ccco3)C[C@@H]21,8.1
17,CC(C)CN1CCN(C)C2(CCN(c3nccs3)CC2)C1=O,-5.4
18,Cc1ccc(CN2CCc3ncc(CNC(=O)C4CCC4)n3CC2)o1,8.71
19,Cn1ccnc1CN1CCC2(CC(=O)N(c3ccccn3)C2)C1 (centres undefined),-74.6
20,Cc1ccc(N2CCO[C@H]3CN(Cc4ccc(F)cc4)C[C@H]32)nn1,-88.6
21,Cc1cccc(CN2CC3(CCN(Cc4ccoc4)CC3)OCC2=O)n1,-3.18
